Experimental data reported in ChEMBL document CHEMBL2424619, “Small-molecule ligands of methyl-lysine binding proteins: optimization of selectivity for L3MBTL3” (J Med Chem, 2013).

Assays:
PHD finger protein 23 = PHD finger protein 23 (Homo sapiens, UniProt Q9BUL5); assay: Inhibition of PHF23 (unknown origin) after 30 mins by AlphaScreen assay
Procedure, shortened: (§1)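 AlphaScreen competition with histone peptide. Compounds in 3-fold, 10-point dilutions, top 10 or 30 μM; buffer 20 mM Tris pH 8.0, 25 mM NaCl, 2 mM DTT, 0.05% Tween-20. Protein-peptide mix 30 min RT, then streptavidin donor plus nickel-chelate acceptor beads (GST acceptor beads for GST-tagged PHF23, JARID1A) 30 min RT dark. Protein-free His6-biotin peptide counterscreen.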

TP53-binding protein 1 = TP53-binding protein 1 (Homo sapiens, UniProt Q12888); assay: Inhibition of 53BP1 (unknown origin) after 30 mins by AlphaScreen assay
Sequence of TP53-binding protein 1 (Q12888 whole entry): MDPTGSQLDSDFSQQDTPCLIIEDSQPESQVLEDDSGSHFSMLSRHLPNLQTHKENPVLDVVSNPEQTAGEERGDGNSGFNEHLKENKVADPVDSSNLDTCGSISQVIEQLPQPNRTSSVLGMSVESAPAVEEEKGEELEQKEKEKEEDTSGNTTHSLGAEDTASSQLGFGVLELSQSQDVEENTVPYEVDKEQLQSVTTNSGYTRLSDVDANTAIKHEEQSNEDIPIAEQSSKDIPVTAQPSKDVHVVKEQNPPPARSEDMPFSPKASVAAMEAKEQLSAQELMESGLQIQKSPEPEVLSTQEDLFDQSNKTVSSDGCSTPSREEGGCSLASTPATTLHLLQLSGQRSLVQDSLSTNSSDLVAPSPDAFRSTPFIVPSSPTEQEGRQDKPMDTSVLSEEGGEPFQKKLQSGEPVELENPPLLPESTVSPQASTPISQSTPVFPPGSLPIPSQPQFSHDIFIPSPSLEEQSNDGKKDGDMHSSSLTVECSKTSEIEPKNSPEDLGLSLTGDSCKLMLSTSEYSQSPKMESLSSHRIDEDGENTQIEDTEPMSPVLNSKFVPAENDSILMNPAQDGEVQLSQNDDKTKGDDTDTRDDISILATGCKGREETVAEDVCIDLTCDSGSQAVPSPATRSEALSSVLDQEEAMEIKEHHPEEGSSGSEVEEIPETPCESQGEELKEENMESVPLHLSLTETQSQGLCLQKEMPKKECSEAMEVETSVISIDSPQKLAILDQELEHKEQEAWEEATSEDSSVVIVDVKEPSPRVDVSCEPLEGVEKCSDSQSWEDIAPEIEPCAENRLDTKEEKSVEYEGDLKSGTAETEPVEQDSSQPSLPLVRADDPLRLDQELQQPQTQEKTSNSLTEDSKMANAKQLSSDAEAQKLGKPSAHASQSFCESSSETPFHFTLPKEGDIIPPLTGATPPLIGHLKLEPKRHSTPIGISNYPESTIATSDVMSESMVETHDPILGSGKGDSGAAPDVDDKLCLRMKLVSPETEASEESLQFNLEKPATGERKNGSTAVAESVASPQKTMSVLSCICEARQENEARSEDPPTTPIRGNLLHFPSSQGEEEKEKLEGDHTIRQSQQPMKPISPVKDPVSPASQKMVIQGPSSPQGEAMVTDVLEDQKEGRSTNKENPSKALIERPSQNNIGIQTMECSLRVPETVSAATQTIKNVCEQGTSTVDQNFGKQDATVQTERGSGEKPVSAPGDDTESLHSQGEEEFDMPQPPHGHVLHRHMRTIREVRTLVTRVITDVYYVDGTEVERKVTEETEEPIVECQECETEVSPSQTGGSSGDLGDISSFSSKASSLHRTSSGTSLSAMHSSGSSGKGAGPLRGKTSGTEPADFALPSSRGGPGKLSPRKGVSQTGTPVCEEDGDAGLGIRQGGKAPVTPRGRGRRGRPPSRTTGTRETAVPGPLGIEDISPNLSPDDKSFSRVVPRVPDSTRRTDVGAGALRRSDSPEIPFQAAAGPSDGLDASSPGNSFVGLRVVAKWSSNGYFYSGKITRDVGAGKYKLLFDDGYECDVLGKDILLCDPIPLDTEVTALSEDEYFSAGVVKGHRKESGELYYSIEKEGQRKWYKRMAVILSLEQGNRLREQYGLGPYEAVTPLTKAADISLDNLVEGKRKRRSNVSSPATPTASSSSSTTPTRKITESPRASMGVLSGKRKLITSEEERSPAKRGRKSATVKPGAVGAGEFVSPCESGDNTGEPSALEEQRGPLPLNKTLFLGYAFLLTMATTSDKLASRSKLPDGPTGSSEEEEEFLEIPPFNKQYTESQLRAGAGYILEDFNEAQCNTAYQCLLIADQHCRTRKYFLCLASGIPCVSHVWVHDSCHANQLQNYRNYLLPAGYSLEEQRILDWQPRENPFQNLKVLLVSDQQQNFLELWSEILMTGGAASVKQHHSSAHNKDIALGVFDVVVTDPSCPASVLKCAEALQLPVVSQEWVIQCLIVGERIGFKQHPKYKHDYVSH
Procedure, shortened: as §1, with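 “dark. […]” for “dark.”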

[1] = target: T1, E3 ubiquitin-protein ligase UHRF1 (Homo sapiens, UniProt Q96T88); assay: Inhibition of UHRF1 (unknown origin) after 30 mins by AlphaScreen assay
T1 sequence (Q96T88 whole entry): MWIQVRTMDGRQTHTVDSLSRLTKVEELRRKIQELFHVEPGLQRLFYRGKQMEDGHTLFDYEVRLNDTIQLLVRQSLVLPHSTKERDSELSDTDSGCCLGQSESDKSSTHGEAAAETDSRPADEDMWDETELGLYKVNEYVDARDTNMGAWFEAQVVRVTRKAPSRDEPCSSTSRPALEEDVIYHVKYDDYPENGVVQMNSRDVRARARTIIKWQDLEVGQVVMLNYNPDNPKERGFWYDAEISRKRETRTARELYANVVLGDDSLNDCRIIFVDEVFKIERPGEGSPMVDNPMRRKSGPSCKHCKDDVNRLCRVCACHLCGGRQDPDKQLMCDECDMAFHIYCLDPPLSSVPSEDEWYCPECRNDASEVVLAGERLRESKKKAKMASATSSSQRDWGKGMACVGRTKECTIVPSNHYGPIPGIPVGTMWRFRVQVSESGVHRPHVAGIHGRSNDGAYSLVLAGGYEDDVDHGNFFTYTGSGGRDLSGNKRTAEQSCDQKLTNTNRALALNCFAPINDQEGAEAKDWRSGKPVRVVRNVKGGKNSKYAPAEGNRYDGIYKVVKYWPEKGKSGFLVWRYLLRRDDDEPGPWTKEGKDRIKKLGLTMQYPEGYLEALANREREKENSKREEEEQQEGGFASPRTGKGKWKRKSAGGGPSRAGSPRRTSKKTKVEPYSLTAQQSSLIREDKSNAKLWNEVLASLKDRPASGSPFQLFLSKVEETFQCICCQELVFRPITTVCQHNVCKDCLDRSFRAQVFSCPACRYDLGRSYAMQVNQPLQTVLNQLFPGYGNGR
Procedure, shortened: as §1, with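 “dark. […]” for “dark.”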

[2] = target: MBT domain-containing protein 1 (Homo sapiens, UniProt Q05BQ5); assay: Inhibition of MBTD1 (unknown origin) after 30 mins by AlphaScreen assay; procedure, shortened: as §1
Sequence of MBT domain-containing protein 1 (Q05BQ5 whole entry, the tested form may be a part): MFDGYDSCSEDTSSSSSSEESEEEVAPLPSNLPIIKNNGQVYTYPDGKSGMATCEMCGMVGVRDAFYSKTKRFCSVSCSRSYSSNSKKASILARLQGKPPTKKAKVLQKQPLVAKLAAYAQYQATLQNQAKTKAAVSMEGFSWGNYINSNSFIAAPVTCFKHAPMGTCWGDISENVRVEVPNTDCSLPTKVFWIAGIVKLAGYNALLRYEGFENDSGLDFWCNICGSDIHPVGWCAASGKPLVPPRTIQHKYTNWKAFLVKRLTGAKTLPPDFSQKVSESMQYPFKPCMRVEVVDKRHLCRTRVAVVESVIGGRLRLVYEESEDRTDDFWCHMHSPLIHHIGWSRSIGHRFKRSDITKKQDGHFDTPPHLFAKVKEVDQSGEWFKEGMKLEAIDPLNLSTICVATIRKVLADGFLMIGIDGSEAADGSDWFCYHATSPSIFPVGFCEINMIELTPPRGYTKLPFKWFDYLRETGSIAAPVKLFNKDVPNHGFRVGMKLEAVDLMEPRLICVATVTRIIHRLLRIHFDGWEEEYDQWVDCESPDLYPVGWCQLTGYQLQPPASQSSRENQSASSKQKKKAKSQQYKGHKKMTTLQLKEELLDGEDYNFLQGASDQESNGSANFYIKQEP

[3] = target: T2, Scm-like with four MBT domains protein 1 (Homo sapiens, UniProt Q9UHJ3); assay: Inhibition of SFMBT1 (unknown origin) after 30 mins by AlphaScreen assay
T2 sequence (Q9UHJ3 whole entry): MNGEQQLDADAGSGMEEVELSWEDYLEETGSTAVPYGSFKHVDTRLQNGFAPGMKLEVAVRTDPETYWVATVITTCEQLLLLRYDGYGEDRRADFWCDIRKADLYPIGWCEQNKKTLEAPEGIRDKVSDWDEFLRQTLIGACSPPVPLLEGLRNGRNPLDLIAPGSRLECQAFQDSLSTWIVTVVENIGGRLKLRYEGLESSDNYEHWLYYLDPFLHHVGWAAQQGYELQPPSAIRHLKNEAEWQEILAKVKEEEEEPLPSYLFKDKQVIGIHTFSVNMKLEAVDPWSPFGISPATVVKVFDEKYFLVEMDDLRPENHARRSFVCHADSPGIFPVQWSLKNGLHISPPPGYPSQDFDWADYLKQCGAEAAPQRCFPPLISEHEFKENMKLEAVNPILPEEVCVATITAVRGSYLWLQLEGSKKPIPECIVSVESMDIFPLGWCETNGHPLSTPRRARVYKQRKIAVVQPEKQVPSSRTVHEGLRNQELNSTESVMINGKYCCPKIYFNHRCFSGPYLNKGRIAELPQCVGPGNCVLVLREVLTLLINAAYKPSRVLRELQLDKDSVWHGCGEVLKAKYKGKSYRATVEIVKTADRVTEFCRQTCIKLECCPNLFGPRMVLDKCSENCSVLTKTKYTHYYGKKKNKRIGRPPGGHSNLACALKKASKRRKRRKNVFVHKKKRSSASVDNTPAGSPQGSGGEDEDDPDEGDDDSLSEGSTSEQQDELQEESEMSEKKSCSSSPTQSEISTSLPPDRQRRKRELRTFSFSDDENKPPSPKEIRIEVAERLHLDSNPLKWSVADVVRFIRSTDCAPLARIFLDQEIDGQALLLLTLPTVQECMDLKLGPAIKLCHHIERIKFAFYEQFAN
Procedure, shortened: as §1, with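 “dark. […]” for “dark.”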

Sequence of PHD finger protein 23 (Q9BUL5 whole entry): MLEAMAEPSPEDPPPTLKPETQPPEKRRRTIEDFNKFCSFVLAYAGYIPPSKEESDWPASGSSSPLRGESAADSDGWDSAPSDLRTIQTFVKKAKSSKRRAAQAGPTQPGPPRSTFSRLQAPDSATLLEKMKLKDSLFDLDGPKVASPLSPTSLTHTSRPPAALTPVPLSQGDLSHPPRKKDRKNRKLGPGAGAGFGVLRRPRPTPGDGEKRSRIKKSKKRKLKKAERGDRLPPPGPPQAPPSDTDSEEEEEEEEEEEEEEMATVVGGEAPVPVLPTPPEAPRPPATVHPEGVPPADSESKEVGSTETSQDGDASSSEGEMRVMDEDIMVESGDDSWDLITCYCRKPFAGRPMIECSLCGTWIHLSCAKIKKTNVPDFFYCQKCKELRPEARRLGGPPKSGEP

| Structure (SMILES) | IC50 (PHD finger protein 23) [µM] | IC50 (TP53-binding protein 1) [µM] | IC50 [1] [µM] | IC50 [2] [µM] | IC50 [3] [µM] |
| --- | --- | --- | --- | --- | --- |
| O=C(c1ccc(C(=O)N2CCCC(N3CCCC3)CC2)cc1)N1CCCC(N2CCCC2)CC1 (stereo not given) | > 10 | > 10 | > 10 | > 10 | > 10 |
| O=C(c1ccc(C(=O)N2CCC(N3CCCC3)C2)cc1)N1CCC(N2CCCC2)CC1 (stereo not given) | > 10 | > 10 | > 10 | > 10 | > 10 |
| O=C(c1ccc(C(=O)N2CCC(N3CCCC3)CC2)c(C(=O)N2CCC(N3CCCC3)CC2)c1)N1CCC(N2CCCC2)CC1 | > 10 | 7.9 | > 10 | > 10 | > 10 |
| CCN1Cc2ccc(NC(=O)c3ccc(C(=O)N4CCC(C5CCCN5)CC4)cc3Nc3ccccc3)cc2C1 (stereo not given) | > 10 | 3.5 | > 10 | 3.5 | > 10 |
| CC(C1CCN(C(=O)c2ccc(C(=O)N3CCC(N4CCCC4)CC3)cc2)CC1)N1CCN(C)CC1 (stereo not given) | > 10 | > 10 | > 10 | > 10 | > 10 |
| Cc1cc(C(=O)N2CCC(N3CCCC3)CC2)c(C)cc1C(=O)N1CCC(N2CCCC2)CC1 | > 10 | > 10 | > 10 | > 10 | > 10 |
| O=C(c1ccc(C(=O)N2CCC(C3CCCN3)CC2)cc1)N1CCC(C2CCCN2)CC1 (stereo not given) | > 10 | > 10 | > 10 | 4 | > 10 |
| O=C(c1ccc(C(=O)N2CCC(N3CCCC3)CC2)c(Oc2ccccc2)c1)N1CCC(N2CCCC2)CC1 | > 10 | > 10 | > 10 | 9.3 | > 10 |
| O=C(c1ccc(C(=O)N2CCC3(CCNC3)C2)cc1)N1CCC(N2CCCC2)CC1 (stereo not given) | > 10 | > 10 | > 10 | > 10 | > 10 |
| O=C(c1ccc(C(=O)N2CCC(N3CCCCC3)CC2)cc1)N1CCC(N2CCCCC2)CC1 | > 10 | > 10 | > 10 | 4.9 | > 10 |
| O=C(c1ccc(C(=O)N2CCC(N3CCOCC3)CC2)cc1)N1CCC(N2CCCC2)CC1 | > 10 | > 10 | > 10 | > 10 | > 10 |
| CCN1Cc2ccc(NC(=O)c3ccc(C(=O)N4CCC(C5CCCN5)CC4)cc3)cc2C1 (stereo not given) | > 10 | > 10 | > 10 | > 10 | > 10 |
| O=C(c1ccc(C(=O)N2CCC(N3CCC3)CC2)cc1)N1CCC(N2CCC2)CC1 | > 10 | > 10 | > 10 | > 10 | > 10 |
| O=C(c1ccc(C(=O)N2CCC3(CCNC3)CC2)cc1)N1CCC(N2CCCC2)CC1 | > 10 | > 10 | > 10 | > 10 | > 10 |

Next, values leading:

| IC50 (PHD finger protein 23) [µM] | IC50 (TP53-binding protein 1) [µM] | IC50 [1] [µM] | IC50 [2] [µM] | IC50 [3] [µM] | Structure (SMILES) |
| --- | --- | --- | --- | --- | --- |
| > 10 | > 10 | > 10 | 8.1 | > 10 | O=C(c1ccc(CN2CCC(N3CCCC3)CC2)cc1)N1CCC(N2CCCC2)CC1 |
| > 10 | > 10 | > 10 | > 10 | > 10 | CN1CCC(N2CCN(C(=O)c3ccc(C(=O)N4CCC(N5CCCC5)CC4)cc3)CC2)CC1 |
| > 10 | > 10 | > 10 | > 10 | > 10 | O=C(c1c(F)c(F)c(C(=O)N2CCC(N3CCCC3)CC2)c(F)c1F)N1CCC(N2CCCC2)CC1 |
| > 10 | > 10 | > 10 | > 10 | > 10 | CN(C)C1CCN(C(=O)c2ccc(C(=O)N3CCC(N4CCCC4)CC3)cc2)CC1 |
| > 10 | > 10 | > 10 | > 10 | > 10 | O=C(c1ccc(C(=O)N2CCC(N3CCCC3)CC2)nc1)N1CCC(N2CCCC2)CC1 |
| > 10 | > 10 | > 10 | > 10 | > 10 | O=C(c1ccc(C(=O)N2CCC(N3CCCC3)CC2)c([N+](=O)[O-])c1)N1CCC(N2CCCC2)CC1 |
| > 10 | > 10 | > 10 | > 10 | > 10 | CN(C)C1CCN(C(=O)c2ccc(C(=O)N3CCC(N(C)C)CC3)cc2)CC1 |
